Source: PubChem BioAssay (several laboratories)
RORa activator = RORA (human) activation | activation, % at 10 µM | CHO-K1 Gal4-RORA LBD luciferase reporter, luminescence; percent increase over mock-subtracted basal signal | 65,000 compounds, 1.5% hits | P35398;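 active means activation above the mean of all tested compounds plus 3 SD, cut at about 49% in these data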;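 further: 0% = DMSO-treated RORA cells and 100% = added signal equal to DMSO minus mock-transfected cells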
SF1 activator = activates the human nuclear receptor SF-1 | Q13285 | CHO-K1 Gal4-SF-1 LBD luciferase reporter; % increase over DMSO SF-1-specific signal | activation, % at 10 µM | 65,000 compounds, 1.9% hits | AID 522;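 active means activation above the mean activation of all tested compounds plus 3 SD, cut at about 50% in these data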
Target sequence (Q13285 whole entry, looked up, the tested form may be a part): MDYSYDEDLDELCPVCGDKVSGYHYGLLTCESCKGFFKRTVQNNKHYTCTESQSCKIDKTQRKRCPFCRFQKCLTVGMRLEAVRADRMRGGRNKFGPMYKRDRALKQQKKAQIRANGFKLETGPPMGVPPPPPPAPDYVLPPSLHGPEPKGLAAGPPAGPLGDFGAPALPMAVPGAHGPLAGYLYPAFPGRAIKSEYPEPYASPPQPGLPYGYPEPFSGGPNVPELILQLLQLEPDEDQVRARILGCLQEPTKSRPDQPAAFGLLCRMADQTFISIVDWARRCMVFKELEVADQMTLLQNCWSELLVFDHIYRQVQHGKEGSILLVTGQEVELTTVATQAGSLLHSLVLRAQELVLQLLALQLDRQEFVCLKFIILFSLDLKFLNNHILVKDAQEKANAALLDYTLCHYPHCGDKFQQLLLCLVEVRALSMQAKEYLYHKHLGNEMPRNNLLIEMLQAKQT
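Assay system – CHO-K1 cells with Gal4–hSF-1 LBD chimera plus Gal4-driven luciferase · Quantity – 4,000 cells per well · Times – compound added 1 h post-seeding, 20 h exposure at 37 °C, 5% CO2 · Measured by – luciferase light emission · Benchmarks – DMSO and mock-transfected background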
JNK3 blocker = inhibitors of human JNK3 kinase | purified JNK3 kinase activity, HTS | inhibition, % at 8 µM | P53779 | 60,000 compounds, 0.61% hits; in the data active means inhibition above about 17%;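 further: 0% = DMSO and 100% = reference inhibitor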
BAP1 inh = blocks human BAP1 ubiquitin-AMC hydrolysis; recombinant BAP1, Ub-AMC hydrolysis fluorescence kinetic; stronger effect = lower value; activity remaining (% of control), % at 20 µM; 72,000 compounds, 0.48% hits;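 active means activity remaining at or below 50% of control, provided the compound also passes the data quality filters; inactive means the rest, including low values that fail the filters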;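 further: 100% = DMSO wells rate and 0% = substrate alone blank rate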
Ec RNAP inh = inhibitors of Escherichia coli RNA polymerase | P0A8V2 | E. coli RNA polymerase, fluorescence transcription assay | inhibition, %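 (tested at 10 µM)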 | 62,000 compounds, 0.2% hits | AID 559; in the data active means inhibition above about 20%;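 further: 0% = enzyme without compound and 100% = no enzyme blank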
Numbers without * were called inactive. Most compounds without a hit are left out; they make up all but 3.2% or so of the library.

`COc1ccccc1N1CCN(C(=O)c2ccncc2)CC1` gave RORa activator 6, SF1 activator -5, JNK3 blocker 1, BAP1 inh 98 and Ec RNAP inh 7.
Screening COCCCNC(=O)COc1ccc(Cl)c(C)c1 returned RORa activator 1, SF1 activator 4, JNK3 blocker 4, BAP1 inh 89 and Ec RNAP inh 8.
For CCOC(=O)C(C)Sc1nc(-c2cccs2)ccc1C#N (stereo not drawn) the results were RORa activator 8, SF1 activator 30, JNK3 blocker 0, BAP1 inh 589 and Ec RNAP inh 6.
O=c1[nH]c2cc3c(cc2cc1C(c1nnnn1C1CCCCC1)N1CCSCC1)OCCO3 (stereo not drawn) was read as RORa activator -14, SF1 activator -4, JNK3 blocker -7 and Ec RNAP inh 0.
`Cc1cc(NCCCN2CCOCC2)n2nc(C)c(-c3ccccc3)c2n1` gave RORa activator 19, SF1 activator 24, JNK3 blocker -2, BAP1 inh 64 and Ec RNAP inh 2.
Screening CCCCOc1ccc(C(=O)Nc2cccc(C)n2)cc1 returned RORa activator 55*, SF1 activator 59*, JNK3 blocker -5, BAP1 inh 105 and Ec RNAP inh 0.
For Cc1cccc(NC(=O)c2cnc3n(c2=O)CCS3)c1 the results were RORa activator 76*, SF1 activator 24, JNK3 blocker -1 and BAP1 inh 96.
Screening CCN=c1scc(C)n1/N=C/c1ccsc1 returned RORa activator 69*, SF1 activator 70*, JNK3 blocker -10, BAP1 inh 51 and Ec RNAP inh 3.
`CCOc1ccc(NC(=O)c2ccccc2O)cc1` gave RORa activator -8, SF1 activator -6, JNK3 blocker 2, BAP1 inh 87 and Ec RNAP inh 3.
Cn1cccc1C(=O)OCc1csc(-c2ccccc2)n1 was read as RORa activator 59*, SF1 activator 6, JNK3 blocker 10, BAP1 inh 75 and Ec RNAP inh 4.
`Cc1ccc2cc3cc(C(=O)N(C)C4CCCCC4)oc3nc2c1` gave RORa activator 35, SF1 activator 77*, JNK3 blocker -2, BAP1 inh 88 and Ec RNAP inh -10.
`O=C(c1ccc2c(c1)OCCCO2)c1cccs1` gave RORa activator 22, SF1 activator 54*, JNK3 blocker -4, BAP1 inh 89 and Ec RNAP inh 6.
For CC(=NCC1CCCO1)C1=C(O)CC(C)(C)CC1=O (stereo not drawn) the results were RORa activator -10, SF1 activator -8 and Ec RNAP inh 2.
For CN(C)c1nc(N)nc(-c2nc3ccccc3s2)n1 the results were RORa activator 11, SF1 activator 54*, JNK3 blocker -2, BAP1 inh 51 and Ec RNAP inh 2.
Cc1cc(=O)oc(C)c1C(=O)O was read as RORa activator -5, SF1 activator -9, BAP1 inh 97 and Ec RNAP inh 7.
`CC(c1ccccc1)C1CC(=O)N(c2ccc(F)cc2)C1=O` (stereo not drawn) gave BAP1 inh 79.
`COc1cc(NC(=O)CN(c2ccc(C)cc2)S(=O)(=O)c2c(C)nn(C)c2C)cc(OC)c1` gave RORa activator 19, SF1 activator 17, JNK3 blocker 2, BAP1 inh 115 and Ec RNAP inh 3.
Screening Cc1cc(C)c2ccc(C)[n+]([O-])c2c1O returned RORa activator -10, SF1 activator -9, JNK3 blocker -1, BAP1 inh 91 and Ec RNAP inh 5.
`CC(=O)Nc1ccc(NC2=CC(=O)CC(C)(C)C2)cc1` gave RORa activator -13, SF1 activator 10, JNK3 blocker -3, BAP1 inh 121 and Ec RNAP inh 7.
Screening c1ccc2nc3c(nc2c1)sc1nc2ccccc2n13 returned RORa activator -13, SF1 activator 6, JNK3 blocker -1 and Ec RNAP inh 5.
CC(=O)Nc1cccc(NC(=O)C2CC3CCC2C3)c1 (stereo not drawn) was read as RORa activator 9, SF1 activator 7, JNK3 blocker 6, BAP1 inh 105 and Ec RNAP inh 6.
Screening COC(=O)c1c(-c2cccs2)csc1NC(=O)CN1CCOCC1 returned RORa activator 19, SF1 activator 0, JNK3 blocker 23*, BAP1 inh 89 and Ec RNAP inh 4.
c1ccc(-c2nnc(-c3ccco3)o2)cc1 was read as RORa activator 23, SF1 activator 51*, JNK3 blocker 0, BAP1 inh 99 and Ec RNAP inh 0.
Screening O=C(Nc1ccc2c(c1)OCO2)c1ccc(Br)s1 returned RORa activator 69*, SF1 activator 49, JNK3 blocker -4, BAP1 inh 77 and Ec RNAP inh 1.
Screening c1ccn2c(SCc3ccc4c(c3)OCCO4)nnc2c1 returned RORa activator 57*, SF1 activator 40, JNK3 blocker -2, BAP1 inh 98 and Ec RNAP inh 0.
`c1c2c(cc3sc(N4CCOCC4)nc13)OCCO2` gave RORa activator -69, SF1 activator -65, JNK3 blocker -2, BAP1 inh 96 and Ec RNAP inh 13.
COc1ccc2oc(=O)c(-c3nc(C)cs3)cc2c1 was read as RORa activator 12, SF1 activator 54*, JNK3 blocker 0, BAP1 inh 125 and Ec RNAP inh 1.
For Oc1ccc(C(c2nnnn2C2CCCC2)N2CCc3ccccc3C2)cc1 (stereo not drawn) the results were RORa activator -5, SF1 activator -23, JNK3 blocker -4, BAP1 inh 100 and Ec RNAP inh 7.
For Cc1ccc(C(=O)NCCn2cc(SCC(=O)Nc3nnc(C)s3)c3ccccc32)cc1 the results were RORa activator -13, SF1 activator -16, JNK3 blocker 3, BAP1 inh 91 and Ec RNAP inh 8.
For CCC(C)(C)n1nnnc1C(C(C)C)N1CCC(C(N)=O)CC1 (stereo not drawn) the results were RORa activator 16, SF1 activator -10, JNK3 blocker -10, BAP1 inh 110 and Ec RNAP inh 4.
For CN(c1ccccc1C(=O)O)S(C)(=O)=O the results were RORa activator -17, SF1 activator 6, JNK3 blocker 6, BAP1 inh 106 and Ec RNAP inh -6.
For O=c1c2ccccc2nnn1CSc1ccc2c(c1)OCCO2 the results were RORa activator 38, SF1 activator 77*, JNK3 blocker 4, BAP1 inh 106 and Ec RNAP inh 6.
For COC(=O)C1C(=O)c2c([nH]c(C(=O)OC3CCCCCC3)c2C)CC1C (stereo not drawn) the results were RORa activator 74*, SF1 activator 38, JNK3 blocker 5, BAP1 inh 85 and Ec RNAP inh 7.
For Nc1c(C(=O)Nc2ccc3c(c2)OCCO3)nnn1CCc1ccccc1 the results were RORa activator 142*, SF1 activator 92*, JNK3 blocker 0, BAP1 inh 87 and Ec RNAP inh 6.
Screening Oc1cc(NCc2cccnc2)ccc1-c1nc2ccccc2o1 returned RORa activator 61*, SF1 activator 38, JNK3 blocker 0, BAP1 inh 108 and Ec RNAP inh -9.
COc1ccc(C2C(C(=O)NCc3ccco3)CCC(=O)N2c2ccc(OC)cc2)cc1 (stereo not drawn) was read as RORa activator -15, SF1 activator -18, JNK3 blocker 17*, BAP1 inh 96 and Ec RNAP inh 9.
